# Source: ChEMBL document CHEMBL4837218, “Synthesis and in vitro antitumour activity of 4(R)-methyl-3-O-phosphonomethyl-α-l-threose nucleosides” (Eur J Med Chem, 2021)
# Legend:
# [1] = tested on: HeLa; assay: Anticancer activity against human HeLa cells assessed as inhibition of cell growth measured after 72 hrs by MTT assay; type: functional, cell-based
# How it was run: (§1)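 Cells seeded at 3000 exponentially growing cells/well and incubated 12 h at 37 °C. Medium then replaced with fresh medium containing graded compound concentrations for 72 h; 5-FU positive control. MTT (5 mg/mL solution) added for 4 h, formazan dissolved in DMSO, absorbance read at 570 nm (reference 630 nm). Relative percentage inhibition of viable cells calculated; IC50 reported as mean ± standard deviation.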
# [2] = tested on: MCF7; assay: Anticancer activity against human MCF7 cells assessed as inhibition of cell growth measured after 72 hrs by MTT assay; type: functional, cell-based; settings: MCF7, 72 h; how it was run: as §1
# [3] = tested on: MGC-803; assay: Anticancer activity against human MGC-803 cells assessed as inhibition of cell growth measured after 72 hrs by MTT assay; type: functional, cell-based; settings: MGC-803, 72 h; how it was run: as §1
# [4] = tested on: Human immunodeficiency virus 1; assay: Anti-HIV activity against HIV-1 3B infected in human MT4 cells assessed as protection against virus-induced cytopathicity measured after 5 days by MTT assay; type: functional, organism-based; settings: Human immunodeficiency virus 1, 3B, MT4, 120 h
Compound,IC50 [1] [µM],IC50 [2] [µM],IC50 [3] [µM],EC50 [4] [µM]
C[C@H]1O[C@@H](n2cc(F)c(N)nc2=O)[C@H](O)[C@H]1OCP(=O)(O)O,> 16,> 16,> 16,–
C[C@H]1O[C@@H](n2cc(Cl)c(=O)[nH]c2=O)[C@H](O)[C@H]1OCP(=O)(O)O,> 16,> 16,> 16,–
C[C@H]1O[C@@H](n2ccc(=O)[nH]c2=O)[C@H](O)[C@H]1OCP(=O)(O)O,> 16,> 16,> 16,–
Nc1ncnc2c1ncn2[C@H]1C[C@@H](OCP(=O)(O)O)CO1,–,–,–,2.5
Cc1cn([C@H]2C[C@@H](OCP(=O)(O)O)CO2)c(=O)[nH]c1=O,–,–,–,6.59

# Continued, in another order:
IC50 [1] [µM],IC50 [2] [µM],IC50 [3] [µM],Compound,EC50 [4] [µM]
> 16,> 16,> 16,C[C@H]1O[C@@H](n2cnc3c(N)ncnc32)[C@H](O)[C@H]1OCP(=O)(O)O,–
> 16,> 16,> 16,Cc1cn([C@@H]2O[C@H](C)[C@H](OCP(=O)(O)O)[C@H]2O)c(=O)[nH]c1=O,–
> 16,> 16,> 16,C[C@H]1O[C@@H](n2ccc(N)nc2=O)[C@H](O)[C@H]1OCP(=O)(O)O,–
> 16,> 16,> 16,C[C@H]1O[C@@H](n2cc(F)c(=O)[nH]c2=O)[C@H](O)[C@H]1OCP(=O)(O)O,–
